Assay outcomes (PubChem BioAssay)
A selection: hits, their analogues and other compounds. The true share with any hit is near 2.8%.
Measles CPE: protection of cells from measles virus; Measles virus-infected cells, CPE protection, absorbance; protection (pct of control), % at 4 µM; 140,000 compounds, 1.5% hits; in the data active = protection mostly above about 24%, no sharp cut-off; inactive = mostly below about 26%
NPY2 pot ag: human NPY-Y2 potentiation or agonism, primary screen | 220,000 compounds, 0.45% hits | cells expressing NPY-Y2, potentiator/agonist read-out | AID 1359 | activation, % at 3.6 µM; in the data active = activation above about 27%;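 note: cells stimulated with NPY near EC25 plus isoproterenol at EC100; 0% = vehicle plus submaximal agonist and 100% = vehicle plus saturating agonist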
NPY Y2 blocker: NPY-Y2 (human) receptor antagonism; P49146; NPY-Y2 expressing cells, antagonist mode; inhibition, % at 2.7 µM; 140,000 compounds, 0.99% hits; AID 793; in the data active = inhibition above about 17%;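 note: 0% = vehicle with agonist challenge and 100% = reference antagonist with challenge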
Mdm2 ligase inh: inhibitors of human Mdm2 E3 ubiquitin ligase; Q00987; cell-based MDM2 ubiquitination luciferase reporter, 2 h; 0 = plate control, 100 = twice control, blank-subtracted; signal enhancement, % at 5 µM; 210,000 compounds, 0.11% hits;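 active = signal enhancement of 30% or more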;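 note: luminescence tracks abundance of the self-degrading MDM2-luciferase fusion protein; higher signal means inhibition of MDM2 E3 ligase activity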
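Material: Stable MDM2–luciferase fusion reporter cells | Amount: 2000 cells seeded into each well | Dosing: One concentration, 5 µM, with 0.2% DMSO | Incubation: 4 h cell settling then 2 h compound exposure, 37 °C | Measured by: Luciferase luminescence | Read-out basis: % enhancement relative to plate controls after blank subtraction | Benchmarks: Control and blank well means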
NPY-Y1 PAM-ag: potentiates or activates human NPY-Y1 receptor; P25929; NPY-Y1 expressing cells, potentiator/agonist activation; activation, % at 3.6 µM; 220,000 compounds, 0.37% hits; AID 1304; in the data active = activation above about 33%, passing the limit was not always enough;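 note: cells stimulated with NPY at EC10 then isoproterenol at EC100; 0% = low agonist plus stimulus and 100% = saturating agonist plus stimulus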
Target sequence (P25929 whole entry, looked up): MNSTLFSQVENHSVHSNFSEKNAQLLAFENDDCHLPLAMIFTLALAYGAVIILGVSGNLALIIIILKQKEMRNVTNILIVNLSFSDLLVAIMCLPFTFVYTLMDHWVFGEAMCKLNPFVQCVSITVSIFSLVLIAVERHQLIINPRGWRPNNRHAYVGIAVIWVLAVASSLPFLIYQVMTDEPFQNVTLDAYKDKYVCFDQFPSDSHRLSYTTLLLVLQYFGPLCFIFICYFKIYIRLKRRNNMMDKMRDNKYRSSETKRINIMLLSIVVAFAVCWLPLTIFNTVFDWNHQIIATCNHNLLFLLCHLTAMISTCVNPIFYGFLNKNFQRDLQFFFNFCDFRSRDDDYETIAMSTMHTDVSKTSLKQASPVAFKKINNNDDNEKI
NPY Y1 blocker: antagonists of human neuropeptide Y receptor Y1 | P25929 | AID 1040 | HEK293-CNG Y1 cells, membrane potential fluorescence; NPY at EC95, then isoproterenol | 200,000 compounds, 1% hits | inhibition, % at 3.6 µM;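 active = inhibition above the campaign mean inhibition of all tested compounds plus 3 SD, cut at about 20% in these data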;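 note: 0% = DMSO wells given NPY plus isoproterenol and 100% = isoproterenol alone without NPY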
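Material: HEK293 Y1/CNG channel cell line | Also added: NPY (25 nM), isoproterenol (1 µM), Ro 20-1724 (25 µM) | Compound: One concentration, 3.6 µM, in 0.4% DMSO | Schedule: 3 h dye uptake, 1 h room-temperature compound, 45 min post-isoproterenol | Signal: Membrane-potential fluorescent dye readout | Read-out: % inhibition of NPY effect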
* hit, by the source's call; nt = no result given.

SMILES	Measles CPE	NPY2 pot ag	NPY Y2 blocker	Mdm2 ligase inh	NPY-Y1 PAM-ag	NPY Y1 blocker
COc1ccc(C2c3ccc(O)cc3Oc3ncn4nc(-c5ccncc5)nc4c32)cc1OC (stereo unspecified)	nt	-30	nt	1	2	nt
C=COCCn1c(-c2nonc2N)nc2ccccc21	16	-2	10	-39	-7	11
CCOC(=O)CSc1nc2cc(C(=O)N3CCC(C(N)=O)CC3)ccc2c(=O)n1-c1ccccc1	1	-20	3	nt	-25	5
CC(C)CC(C(=O)Nc1ccccc1)N1C(=O)C2C3C=CC(C3)C2C1=O (stereo unspecified)	nt	-8	nt	nt	8	-2
CCn1c(CNc2ccc(Cl)cc2)nnc1SCc1ccccc1	46*	-7	9	-7	23	6
CCCCOc1ccc(Br)cc1/C(C)=N/NC1=NCCN1	6	-15	50*	-13	-60	50*
Cc1ccc(-c2nc3cc(C)ccc3o2)cc1	56*	12	-1	-84	25	-7
O=C1C2CCCN2C(c2cccs2)N1c1ccc(Cl)cc1 (stereo unspecified)	25*	-3	6	-1	9	5
Cc1ccc(C)c2[nH]c(=O)c(CN(Cc3ccco3)C(=S)NCC3CCCO3)cc12 (stereo unspecified)	nt	3	nt	-1	0	0
Cc1ccc(Nc2nc(CSc3nnc(-c4cccnc4)n3-c3ccccc3C)cs2)cc1	53*	1	1	-4	-5	6
O=C(c1c[nH]c2ccc(F)cc2c1=O)N1CCCCCC1	9	5	-1	13	-7	2
O=C(Nc1ccc(Cl)c(Cl)c1)c1ccc(Cn2c(=O)[nH]c3ccsc3c2=O)cc1	23*	-5	-5	nt	-1	-1
COc1ccc(-c2nnc(CSc3nc4ccccc4c(=O)n3CC(C)C)o2)cc1OC	5	-37	28*	4	-30	26*
CCCNCC(O)COc1ccccc1C(=O)CCc1ccccc1 (stereo unspecified)	1	87*	8	nt	99*	-7
COc1ccc2c(c1)-c1c(sn(-c3ccc(OC)c(OC)c3)c1=S)C(C)(C)N2	16	38*	-3	-6	53*	-4
CCN(CC)CCCNc1nc2cc(OC)c(OC)cc2c2nc(-c3cccnc3)nn12	8	-18	4	-21	-14	-1
CCC1(C)NC(=O)N(CC(=O)N2N=C(c3ccccc3)CC2c2ccc(OC)cc2)C1=O (stereo unspecified)	5	7	5	-9	4	4
Cc1cc(=O)n2[nH]c(N3C(=O)CCC3=O)nc2n1	4	4	1	30*	14	0
Cc1ncc(N=Nc2ccccc2Cl)c(-c2ccccc2)n1	9	14	1	-11	-26	7
COc1ccc(-c2nc(C#N)c(NCc3ccc(F)cc3)o2)cc1OC	15	-20	24*	-7	-10	24*
c1cncc(CSc2ccc(-c3ccc4c(c3)OCO4)nn2)c1	nt	-1	nt	-25	-4	-5
CCC(C)(C)C(=O)Nc1ncc(S(=O)(=O)c2ccc([N+](=O)[O-])cc2)s1	53*	7	-2	-13	4	-7
Cc1cccc(-c2noc(CCCC(=O)Nc3ccc(C(N)=O)cc3)n2)c1	21	3	4	-59	7	4
Cc1cc(C)c(S(=O)(=O)c2ccc(Cl)cc2C)c(Cl)n1	nt	-3	nt	-9	6	7
O=C(Nc1ccc(Oc2ccccc2)cc1)c1ccc(Cn2c(=O)[nH]c3ccsc3c2=O)cc1	4	13	-2	nt	-26	-2
SMILES	Measles CPE	NPY2 pot ag	NPY Y2 blocker	Mdm2 ligase inh	NPY-Y1 PAM-ag	NPY Y1 blocker
Cn1c(=O)c2c(nc(NCc3ccccc3)n2CCCc2ccccc2)n(C)c1=O	1	3	6	-5	-37	3
Cc1ccc(C(c2nnnn2C(C)(C)C)N(Cc2ccco2)Cc2cccs2)cc1 (stereo unspecified)	6	-14	18*	-48	8	5
Cc1cc(C(=O)NP(=O)(N2CCOCC2)N2CCOCC2)c(C)n1-c1ccc(N(C)C)cc1	18	9	2	-9	4	3
CCC1CCCCN1S(=O)(=O)c1ccc(S(=O)(=O)N(Cc2cccs2)C2CC2)cc1 (stereo unspecified)	42*	7	0	-2	12	-3
CCNc1nnc(-c2ccc(C)cc2)o1	39*	9	1	-24	-10	4
O=C(CN(Cc1ccco1)C(=O)CNS(=O)(=O)c1ccccc1)NCc1ccccc1	14	7	3	-15	-1	6
O=C(CC1C(=O)NCCN1C(=O)Nc1ccc(C(F)(F)F)cc1)Nc1ccc(F)cc1 (stereo unspecified)	nt	41*	nt	-2	69*	nt
Nc1ccc(N=Nc2ccccc2)c2ccccc12	nt	56*	nt	-7	50*	nt
COc1ccc2sc(N(CCN(C)C)C(=O)/C=C/c3cccs3)nc2c1	nt	41*	nt	-10	42*	8
CC1CCC(C(C)C)C(OCC(O)CNC(C)C)C1 (stereo unspecified)	nt	98*	nt	-13	107*	nt
CCOc1ccc(CCNC(=O)CN2C(=O)NC(CCSC)C2=O)cc1OCC (stereo unspecified)	nt	-6	nt	1	-5	0
O=C(Nc1cc(S(=O)(=O)N2CCCCC2)ccc1O)c1ccccc1NS(=O)(=O)c1ccc(F)cc1	7	20	-1	-11	18	3
COc1ccc(CCNC(=O)CN2CCC(C)CC2)cc1OC	32*	-5	3	-11	4	0
COc1cc(/C=N/NC(=O)C(Cc2c[nH]c3ccccc23)NC(=O)OCC(C)C)cc([N+](=O)[O-])c1O (stereo unspecified)	38	0	-2	-1	-6	7
COc1cc2c(cc1NC(=O)c1cccnc1)CCCC2	9	6	0	-8	-13	-6
Cc1ccc(-c2nc(C3CCCN(S(=O)(=O)c4ccc(C(F)(F)F)cc4)C3)no2)cc1 (stereo unspecified)	31*	0	9	12	13	3
O=C(CN1CCN(C(=O)c2ccco2)CC1)Nc1cc(Cl)ccc1Cl	69*	10	2	-5	-13	10
Nc1ccc(-c2cnc(-c3ccc(N)cc3)nc2)cc1	69*	-10	1	-49	9	-3
Cc1nc(SCC(=O)N2CC(C)OC(C)C2)nc(C)c1C (stereo unspecified)	26*	-12	3	5	9	7
CC(=O)c1nc(N2C(=O)CC(Cc3cccc(C)c3)C2=O)sc1C (stereo unspecified)	43*	-22	3	-18	-8	12
Cc1ccc(C2CC(c3ccc(Cl)cc3)=NNC2=O)cc1 (stereo unspecified)	49*	4	2	nt	-3	11
CCOC(=O)Cc1csc(NC(=O)C(NC(=O)C2CCCCC2)C(C)C)n1 (stereo unspecified)	nt	5	nt	-2	-8	8
CN(C)CCCOC(=O)COc1ccc(C(C)(C)C)cc1	25*	-2	3	-3	-9	-1
Clc1ccc(-c2csc3ncnc(NCCN4CCOCC4)c23)cc1	2	-5	5	-8	1	-6
CN(C)c1ccc(NC(=O)CN2CCC(O)(c3ccccc3)CC2)cc1	nt	-1	nt	-3	3	3
Brc1ccc(-c2ccc(/C=N/Nc3nc4ccccc4[nH]3)o2)cc1	9	21	3	3	8	8
